Experimental findings from ChEMBL document CHEMBL3124838, “Discovery of 6-aryl-azabenzimidazoles that inhibit the TBK1/IKK-ε kinases” (Bioorg Med Chem Lett, 2014) are described below.

SMILES strings stand for the structures. Where only a bound is given, the exact number is not on record here.

One assay deals with T1, Serine/threonine-protein kinase TBK1 (Homo sapiens, UniProt Q9UHD2).
T1 sequence (Q9UHD2 whole entry): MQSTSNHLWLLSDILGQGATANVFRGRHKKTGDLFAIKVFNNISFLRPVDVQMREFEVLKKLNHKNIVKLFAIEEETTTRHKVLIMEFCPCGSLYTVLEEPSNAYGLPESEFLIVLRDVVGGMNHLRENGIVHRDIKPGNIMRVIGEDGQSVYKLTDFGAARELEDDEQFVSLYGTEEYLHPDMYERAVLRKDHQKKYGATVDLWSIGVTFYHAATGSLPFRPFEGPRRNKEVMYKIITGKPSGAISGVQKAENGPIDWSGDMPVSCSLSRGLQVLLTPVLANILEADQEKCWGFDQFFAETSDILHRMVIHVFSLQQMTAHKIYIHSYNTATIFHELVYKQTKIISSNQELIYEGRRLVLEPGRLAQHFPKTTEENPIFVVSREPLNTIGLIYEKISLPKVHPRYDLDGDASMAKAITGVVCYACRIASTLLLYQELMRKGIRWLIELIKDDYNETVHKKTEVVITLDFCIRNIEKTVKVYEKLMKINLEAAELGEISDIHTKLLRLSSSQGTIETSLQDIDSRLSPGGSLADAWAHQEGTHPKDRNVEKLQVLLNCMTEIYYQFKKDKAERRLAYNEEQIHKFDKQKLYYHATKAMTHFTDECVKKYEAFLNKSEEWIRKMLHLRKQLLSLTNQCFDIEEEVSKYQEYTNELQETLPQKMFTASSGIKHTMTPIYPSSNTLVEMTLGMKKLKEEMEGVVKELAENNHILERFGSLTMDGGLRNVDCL
As to the kind of experiment: Inhibition of TBK1 in HEK293 cells after 4.5 hrs by ISRE-luciferase reporter gene assay in presence of poly I:C. It counts as cell-based. A general note: Reporter assays use an easily measured gene product as a stand-in for the process of interest.
As usually defined, the IC50 is the concentration needed to halve the response being measured. On to `COc1ccc(-c2nc3c(NCCCNC(=O)C4CCCC4)c(-c4nc(C(=O)O)cs4)cnc3[nH]2)cc1`, for which the 50% inhibitory concentration (IC50) was 2170 nM.

Turning to `CNC(=O)c1cc(-c2cnc3nc(-c4ccc(OC)cc4)[nH]c3c2)cs1`, the 50% inhibitory concentration (IC50) came to 851 nM.

For `COc1ccc(-c2nc3c(OCCCNC(=O)C4CCCC4)c(-c4csc(C(=O)O)c4)cnc3[nH]2)cc1`, the half-maximal inhibitory concentration (IC50) is over 3000 nM.

Consider `COc1ccc(-c2nc3cc(-c4cc(C(=O)O)cs4)cnc3[nH]2)cc1`, for which the 50% inhibitory concentration (IC50) is over 30000 nM.

On to `COc1ccc(-c2nc3c(NCCCNC(=O)C4CCCC4)c(-c4nc(C(=O)NCC(C)C)cs4)cnc3[nH]2)cc1`, for which the IC50 was determined as 128 nM.

With `COc1ccc(-c2nc3ncc(-c4csc(C(=O)O)c4)cc3[nH]2)cc1`, the concentration for half-maximal inhibition (IC50) was over 30000 nM.

The target of a further assay is T2, Inhibitor of nuclear factor kappa-B kinase subunit epsilon (Homo sapiens, UniProt Q14164).
T2 sequence (Q14164 whole entry): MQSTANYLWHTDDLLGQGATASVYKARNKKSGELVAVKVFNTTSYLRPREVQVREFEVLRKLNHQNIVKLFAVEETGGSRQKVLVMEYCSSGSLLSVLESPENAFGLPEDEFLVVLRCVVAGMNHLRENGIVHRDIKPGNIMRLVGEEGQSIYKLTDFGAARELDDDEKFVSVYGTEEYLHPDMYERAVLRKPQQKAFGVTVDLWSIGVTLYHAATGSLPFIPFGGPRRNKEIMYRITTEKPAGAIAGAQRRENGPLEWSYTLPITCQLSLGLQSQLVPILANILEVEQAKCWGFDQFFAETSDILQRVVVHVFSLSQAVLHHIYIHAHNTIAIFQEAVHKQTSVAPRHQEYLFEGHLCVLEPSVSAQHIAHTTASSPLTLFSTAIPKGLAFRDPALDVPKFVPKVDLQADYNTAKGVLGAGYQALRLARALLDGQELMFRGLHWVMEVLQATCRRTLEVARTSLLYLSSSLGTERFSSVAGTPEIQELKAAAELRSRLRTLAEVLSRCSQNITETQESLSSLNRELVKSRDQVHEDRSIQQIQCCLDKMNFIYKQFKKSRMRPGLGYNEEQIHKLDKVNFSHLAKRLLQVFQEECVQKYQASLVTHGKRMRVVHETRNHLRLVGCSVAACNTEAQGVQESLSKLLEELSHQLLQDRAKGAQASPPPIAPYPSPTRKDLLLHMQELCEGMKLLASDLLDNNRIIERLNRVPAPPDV
The assay is described as follows: Inhibition of IKK-epsilon (unknown origin) using 5FAM-AKELDQGSLCTpSFVGTLQ-NH2 as substrate by microfluidic mobility shift assay. In short, it runs like this: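 Recombinant IKK-ε (4 nM) in HEPES buffer with 1.5 µM 5FAM-labelled peptide substrate, ATP at its K_M, and 10 mM MgCl2. The 10-point titration used half-log serial dilutions. Reactions ran at room temperature for a set time, were quenched with EDTA-containing HEPES, and were read by microfluidic mobility shift. Percent inhibition came from the ratio of phosphorylated to total peptide.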
Turning to `COc1ccc(-c2nc3c(OCCCNC(=O)C4CCCC4)c(Br)cnc3[nH]2)cc1`, the IC50 was over 30000 nM.

Regarding `COc1ccc(-c2nc3cc(-c4csc(C#N)c4)cnc3[nH]2)cc1`, the IC50 was over 30000 nM.

For `COc1ccc(-c2nc3c(NCCCNC(=O)C4CCCC4)c(-c4nc(C(=O)O)cs4)cnc3[nH]2)cc1`, the IC50 was found to be 158 nM.

Regarding `CNc1c(-c2ccc(C(=O)O)s2)cnc2[nH]c(-c3ccc(OC)cc3)nc12`, the IC50 is 3300 nM.

Regarding `CNC(=O)c1cc(-c2cnc3nc(-c4ccc(OC)cc4)[nH]c3c2)cs1`, the IC50 is 2560 nM.

Turning to `COc1ccc(-c2nc3c(OCCCNC(=O)C4CCCC4)c(-c4csc(C(=O)O)c4)cnc3[nH]2)cc1`, the IC50 worked out at 1100 nM.

Take `COc1ccc(-c2nc3cc(-c4cc(C(=O)O)cs4)cnc3[nH]2)cc1`: the concentration for half-maximal inhibition (IC50) came out at 395 nM.

With `COc1ccc(-c2nc3c(NCCCNC(=O)C4CCCC4)c(-c4nc(C(=O)NCC(C)C)cs4)cnc3[nH]2)cc1`, the IC50 came out at 3230 nM.

In the case of `COc1ccc(-c2nc3ncc(-c4csc(C(=O)O)c4)cc3[nH]2)cc1`, the concentration for half-maximal inhibition (IC50) was determined as 114 nM.

For the next assay, the target named is Aurora kinase B (Homo sapiens, UniProt Q96GD4). As to the kind of experiment: Inhibition of aurora B (unknown origin).
Chain of Aurora kinase B (Q96GD4 whole entry): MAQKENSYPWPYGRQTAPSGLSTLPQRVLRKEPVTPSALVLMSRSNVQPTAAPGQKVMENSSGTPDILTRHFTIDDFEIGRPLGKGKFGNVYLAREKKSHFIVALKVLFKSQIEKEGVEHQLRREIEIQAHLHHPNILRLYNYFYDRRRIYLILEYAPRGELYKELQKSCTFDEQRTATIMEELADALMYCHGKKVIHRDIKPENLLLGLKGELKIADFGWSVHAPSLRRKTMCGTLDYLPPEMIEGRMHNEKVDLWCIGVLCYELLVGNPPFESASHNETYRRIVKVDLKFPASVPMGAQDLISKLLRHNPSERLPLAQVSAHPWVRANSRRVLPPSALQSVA
`COc1ccc(-c2nc3c(OCCCNC(=O)C4CCCC4)c(Br)cnc3[nH]2)cc1`: the IC50 came out at 156 nM.

In turn, `COc1ccc(-c2nc3c(NCCCNC(=O)C4CCCC4)c(-c4nc(C(=O)O)cs4)cnc3[nH]2)cc1` showed a concentration for half-maximal inhibition (IC50) of 299 nM.

`COc1ccc(-c2nc3c(OCCCNC(=O)C4CCCC4)c(-c4csc(C(=O)O)c4)cnc3[nH]2)cc1` registered an IC50 of 1300 nM.

With `COc1ccc(-c2nc3c(NCCCNC(=O)C4CCCC4)c(-c4nc(C(=O)NCC(C)C)cs4)cnc3[nH]2)cc1`, it took 2470 nM to reach half-maximal inhibition (IC50).

The next assay deals with Cyclin-dependent kinase 2 (Homo sapiens, UniProt P24941). As to the kind of experiment: Inhibition of CDK2 (unknown origin).
As for `COc1ccc(-c2nc3c(OCCCNC(=O)C4CCCC4)c(Br)cnc3[nH]2)cc1`, the IC50 was over 30000 nM.

With `COc1ccc(-c2nc3c(NCCCNC(=O)C4CCCC4)c(-c4nc(C(=O)O)cs4)cnc3[nH]2)cc1`, the 50% inhibitory concentration (IC50) came to 13600 nM.

For the compound `COc1ccc(-c2nc3c(OCCCNC(=O)C4CCCC4)c(-c4csc(C(=O)O)c4)cnc3[nH]2)cc1`, the IC50 was over 30000 nM.

For the compound `COc1ccc(-c2nc3c(NCCCNC(=O)C4CCCC4)c(-c4nc(C(=O)NCC(C)C)cs4)cnc3[nH]2)cc1`, the IC50 was over 30000 nM.

For the next assay, the target named is T1, Serine/threonine-protein kinase TBK1. As to the kind of experiment: Inhibition of recombinant full-length TBK1 (unknown origin) using CK1tide as substrate by microfluidic mobility shift assay.
Turning to `COc1ccc(-c2nc3c(OCCCNC(=O)C4CCCC4)c(Br)cnc3[nH]2)cc1`, the IC50 turned out to be 759 nM.

On to `O=C(O)c1ccc(-c2cnc3nc(-c4ccc(OCCN5CCCCC5)cc4)[nH]c3c2)cc1`, for which the IC50 came out at 859 nM.

For `COc1ccc(-c2nc3cc(-c4csc(C#N)c4)cnc3[nH]2)cc1`, the half-inhibitory concentration (IC50) is over 30000 nM.

`COc1ccc(-c2nc3c(NCCCNC(=O)C4CCCC4)c(-c4nc(C(=O)O)cs4)cnc3[nH]2)cc1`: the IC50 worked out at 36 nM.

With `CNc1c(-c2ccc(C(=O)O)s2)cnc2[nH]c(-c3ccc(OC)cc3)nc12`, the half-inhibitory concentration (IC50) was 1040 nM.

Regarding `CNc1c(-c2ccc(C(=O)O)cc2)cnc2nc(-c3ccc(OC)cc3)[nH]c12`, the IC50 was determined as 1800 nM.

As to `CNC(=O)c1cc(-c2cnc3nc(-c4ccc(OC)cc4)[nH]c3c2)cs1`, the IC50 stood at 203 nM.

Take `COc1ccc(-c2nc3c(OCCCNC(=O)C4CCCC4)c(-c4csc(C(=O)O)c4)cnc3[nH]2)cc1`: the IC50 was 460 nM.

For the compound `COc1ccc(-c2nc3cc(-c4cc(C(=O)O)cs4)cnc3[nH]2)cc1`, the IC50 worked out at 129 nM.

Regarding `COc1ccc(-c2nc3c(NCCCNC(=O)C4CCCC4)c(-c4nc(C(=O)NCC(C)C)cs4)cnc3[nH]2)cc1`, the half-inhibitory concentration (IC50) stood at 388 nM.

As for `COc1ccc(-c2nc3ncc(-c4csc(C(=O)O)c4)cc3[nH]2)cc1`, the half-inhibitory concentration (IC50) worked out at 49 nM.
